Format in all cases: functional
Experiment [1] concerns Enterococcus faecium. The experiment is described as follows: Minimum inhibition concentration in vitro determined against Streptococcus faecium ATCC 8043. Put shortly: (§1)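 Agar dilution on brain-heart infusion (BHI) agar with twofold dilutions from a 2000 µg/mL stock, giving final test concentrations of 200-0.005 µg/mL. Organisms were grown overnight in BHI broth at 36 °C, and about 10⁴ organisms were inoculated per plate. Plates were incubated 18 h at 36 °C. MIC was the lowest concentration with no visible growth.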

Experiment [2] has as its system Staphylococcus aureus. The experiment is described as follows: Minimum inhibition concentration in vitro determined against Staphylococcus aureus CMX 686B. The method, boiled down: as §1
Experiment [3] deals with Pseudomonas aeruginosa. The experiment is described as follows: Minimum inhibition concentration in vitro determined against Pseudomona aeruginosa K799/WT. The method, boiled down:
as §1

A further experiment concerns Escherichia coli. The experiment is described as follows: Minimum inhibition concentration in vitro determined against Escherichia coli juhl. The conditions noted are these: Escherichia coli; read-out: MIC. The method, boiled down: as §1
Another experiment relates to Klebsiella pneumoniae. The experiment is described as follows: Minimum inhibition concentration in vitro determined against Klebsiella pneumoniae 8045. Put shortly:
as §1

The subject of experiment [4] is Pseudomonas aeruginosa. The experiment is described as follows: Minimum inhibition concentration in vitro determined against Pseudomona aeruginosa 5007. The method, boiled down: as §1
The subject of another experiment is Acinetobacter. The experiment is described as follows: Minimum inhibition concentration in vitro determined against Acinetobacter sp CMX669. The method, boiled down:
as §1

Experiment [5] concerns Staphylococcus aureus. The experiment is described as follows: Minimum inhibition concentration in vitro determined against Staphylococcus aureus ATCC 6538P. The method, boiled down:
as §1

For experiment [6], the system named is Staphylococcus epidermidis. The experiment is described as follows: Minimum inhibition concentration in vitro determined against Staphylococcus epidermidis 3519. The method, boiled down:
as §1

Another experiment has as its system Klebsiella aerogenes. The experiment is described as follows: Minimum inhibition concentration in vitro determined against Enterobacteri aerogenes ATCC 13048. Put shortly: as §1
Another experiment has as its system Streptococcus pyogenes. The experiment is described as follows: Minimum inhibition concentration in vitro determined against Streptococcus pyogenes 930. The method, boiled down: as §1
The subject of experiment [7] is Enterococcus faecium. The experiment is described as follows: 0 Minimum inhibition concentration was determined against Streptococcus faecium ATCC 8043 (in vitro). Put shortly:
as §1

≈ marks a conversion by molar mass, not a printed value. Bounds are passed on as bounds.

Take `CN1CCN(c2cc3c(cc2F)c(=O)c(C(=O)O)cn3-c2ccccc2)CC1`: the MIC turned out to be 12.5 µg/mL (≈ 32.8 µM) with Enterococcus faecium [1]; 0.78 µg/mL (≈ 2.05 µM) against Staphylococcus aureus [2]; 3.1 µg/mL (≈ 8.13 µM) against Pseudomonas aeruginosa [3]; 0.78 µg/mL (≈ 2.05 µM) in the experiment on Escherichia coli; 0.2 µg/mL (≈ 0.524 µM) against Klebsiella pneumoniae; 6.2 µg/mL (≈ 16.3 µM) against Pseudomonas aeruginosa [4]. In addition, the minimal inhibitory concentration (MIC) in the experiment with Acinetobacter was 1.56 µg/mL (≈ 4.09 µM); in the experiment on Staphylococcus aureus [5] it was 0.78 µg/mL (≈ 2.05 µM); in [6], 0.78 µg/mL (≈ 2.05 µM); against Klebsiella aerogenes, 1.56 µg/mL (≈ 4.09 µM); against Streptococcus pyogenes, 3.1 µg/mL (≈ 8.13 µM).

As for `COc1ccc(-n2cc(C(=O)O)c(=O)c3cc(F)c(N4CCN(C)CC4)cc32)cc1`, the MIC in the experiment with Enterococcus faecium [1] was 100 µg/mL (≈ 243 µM); against Staphylococcus aureus [2], 12.5 µg/mL (≈ 30.4 µM); against Pseudomonas aeruginosa [3], 100 µg/mL (≈ 243 µM); with Escherichia coli it was 50 µg/mL (≈ 122 µM); in the experiment with Klebsiella pneumoniae, 12.5 µg/mL (≈ 30.4 µM); against Pseudomonas aeruginosa [4] it was 200 µg/mL (≈ 486 µM). Besides, the MIC worked out at 50 µg/mL (≈ 122 µM) against Acinetobacter; 12.5 µg/mL (≈ 30.4 µM) in the experiment on Staphylococcus aureus [5]; 50 µg/mL (≈ 122 µM) in experiment [6]; 50 µg/mL (≈ 122 µM) in the experiment with Klebsiella aerogenes; 50 µg/mL (≈ 122 µM) against Streptococcus pyogenes.

With `CC(=O)NC1CCN(c2cc3c(cc2F)c(=O)c(C(=O)O)cn3-c2ccc(F)cc2)C1` (stereo not drawn), the minimal inhibitory concentration (MIC) in the experiment on Enterococcus faecium [1] was 1.56 µg/mL (≈ 3.65 µM); in the experiment on Staphylococcus aureus [2], 0.39 µg/mL (≈ 0.912 µM); with Pseudomonas aeruginosa [3], 6.2 µg/mL (≈ 14.5 µM); in the experiment on Escherichia coli, 0.78 µg/mL (≈ 1.82 µM); in the experiment on Klebsiella pneumoniae, 0.78 µg/mL (≈ 1.82 µM); with Pseudomonas aeruginosa [4], 6.2 µg/mL (≈ 14.5 µM). Besides, the MIC in the experiment on Acinetobacter stood at 3.1 µg/mL (≈ 7.25 µM); in the experiment on Staphylococcus aureus [5], 0.1 µg/mL (≈ 0.234 µM); in [6], 0.39 µg/mL (≈ 0.912 µM); against Klebsiella aerogenes it was 1.56 µg/mL (≈ 3.65 µM); in the experiment with Streptococcus pyogenes it was 0.78 µg/mL (≈ 1.82 µM).

In the case of `Cc1cccc(C)c1-n1cc(C(=O)O)c(=O)c2cc(F)c(N3CCN(C)CC3)cc21`, the MIC with Enterococcus faecium [1], with Staphylococcus aureus [2], against Pseudomonas aeruginosa [3], with Escherichia coli, in the experiment on Klebsiella pneumoniae and in the experiment with Pseudomonas aeruginosa [4] was > 100 µg/mL each time. Also, the MIC (with Acinetobacter; with Staphylococcus aureus [5]; in experiment [6]; against Klebsiella aerogenes; in the experiment on Streptococcus pyogenes) was > 100 µg/mL throughout.

`CN1CCN(c2cc3c(cc2F)c(=O)c(C(=O)O)cn3-c2cccc(F)c2)CC1`: the MIC in the experiment on Enterococcus faecium [1] was 50 µg/mL (≈ 125 µM); in the experiment with Staphylococcus aureus [2] it was 12.5 µg/mL (≈ 31.3 µM); in the experiment with Pseudomonas aeruginosa [3] it was 50 µg/mL (≈ 125 µM); in the experiment with Escherichia coli, 6.2 µg/mL (≈ 15.5 µM); against Klebsiella pneumoniae, 3.1 µg/mL (≈ 7.76 µM); with Pseudomonas aeruginosa [4], 50 µg/mL (≈ 125 µM). The MIC stood at 50 µg/mL (≈ 125 µM) with Acinetobacter; 12.5 µg/mL (≈ 31.3 µM) in the experiment with Staphylococcus aureus [5]; 12.5 µg/mL (≈ 31.3 µM) in experiment [6]; 6.2 µg/mL (≈ 15.5 µM) with Klebsiella aerogenes; 25 µg/mL (≈ 62.6 µM) against Streptococcus pyogenes.

Regarding `CCC(=O)N1CCN(c2cc3c(cc2F)c(=O)c(C(=O)O)cn3-c2ccc(F)cc2)CC1`, the MIC was 6.2 µg/mL (≈ 14 µM) against Enterococcus faecium [1]; 0.2 µg/mL (≈ 0.453 µM) in the experiment on Staphylococcus aureus [2]; 12.5 µg/mL (≈ 28.3 µM) with Pseudomonas aeruginosa [3]; 1.56 µg/mL (≈ 3.53 µM) in the experiment with Escherichia coli; 0.78 µg/mL (≈ 1.77 µM) in the experiment on Klebsiella pneumoniae; 12.5 µg/mL (≈ 28.3 µM) in the experiment on Pseudomonas aeruginosa [4]. For the same compound, the minimum inhibitory concentration (MIC) against Acinetobacter was determined as 6.2 µg/mL (≈ 14 µM); against Staphylococcus aureus [5], 0.2 µg/mL (≈ 0.453 µM); in experiment [6] it was 0.78 µg/mL (≈ 1.77 µM); with Klebsiella aerogenes, 3.1 µg/mL (≈ 7.02 µM); against Streptococcus pyogenes, 1.56 µg/mL (≈ 3.53 µM).

For `CN1CCN(c2cc3c(cc2F)c(=O)c(C(=O)O)cn3-c2ccc(Br)cc2)CC1`, the MIC amounted to 100 µg/mL (≈ 217 µM) against Enterococcus faecium [1]; 3.1 µg/mL (≈ 6.73 µM) against Staphylococcus aureus [2]; 25 µg/mL (≈ 54.3 µM) against Pseudomonas aeruginosa [3]; 6.2 µg/mL (≈ 13.5 µM) with Escherichia coli; 3.1 µg/mL (≈ 6.73 µM) with Klebsiella pneumoniae; 50 µg/mL (≈ 109 µM) with Pseudomonas aeruginosa [4]. In addition, the MIC against Acinetobacter came to 12.5 µg/mL (≈ 27.2 µM); against Staphylococcus aureus [5] it was 3.1 µg/mL (≈ 6.73 µM); in [6], 3.1 µg/mL (≈ 6.73 µM); in the experiment with Klebsiella aerogenes, 12.5 µg/mL (≈ 27.2 µM); against Streptococcus pyogenes, 50 µg/mL (≈ 109 µM).

As to `CN1CCN(c2cc3c(cc2F)c(=O)c(C(=O)O)cn3-c2ccc3c(c2)OCO3)CC1`, the MIC in the experiment on Staphylococcus aureus [2] came out at 0.78 µg/mL (≈ 1.83 µM); in the experiment on Pseudomonas aeruginosa [3], 6.2 µg/mL (≈ 14.6 µM); in the experiment with Escherichia coli, 0.78 µg/mL (≈ 1.83 µM); against Enterococcus faecium [7], 50 µg/mL (≈ 118 µM); in the experiment with Klebsiella pneumoniae it was 0.2 µg/mL (≈ 0.47 µM); in the experiment on Pseudomonas aeruginosa [4], 6.2 µg/mL (≈ 14.6 µM). Besides, the MIC against Acinetobacter was 0.78 µg/mL (≈ 1.83 µM); in the experiment on Staphylococcus aureus [5] it was 0.78 µg/mL (≈ 1.83 µM); in experiment [6] it was 1.56 µg/mL (≈ 3.67 µM); against Klebsiella aerogenes it was 0.78 µg/mL (≈ 1.83 µM); against Streptococcus pyogenes it was 12.5 µg/mL (≈ 29.4 µM).

The MIC is the lowest concentration that inhibits growth of the organism.

These data come from ChEMBL document CHEMBL1122831, “Synthesis and structure-activity relationships of novel arylfluoroquinolone antibacterial agents” (1985).
